In the library only some 1.7% were active in any assay of this set; here they are far more common.
LMPTP block – blocks human LMPTP phosphatase; P24666; recombinant LMPTP-A, OMFP fluorogenic substrate, fluorescence intensity; inhibition, % at 20 µM; 0.22% of 360,000 active; AID 651560;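 active = compounds that cut the enzyme signal by at least half of the control window in the single-dose screen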;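 note: plate controls were DMSO wells with enzyme plus substrate for no effect and substrate without enzyme for full effect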
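Buffer or medium: Bis-Tris pH 6.0, DTT, detergent; Assay system: LMPTP-A enzyme; Quantity: 0.625 nM enzyme; Detection: endpoint fluorescence intensity; Times: 50 min dark incubation at room temperature; Controls: substrate-only low control, DMSO enzyme-plus-substrate high control; Doses: single 20 µM dose; Read-out: percent inhibition versus substrate-only and uninhibited controls; Reagent: 400 µM OMFP.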
SUMO1-SIM PPI – alters human SUMO1 binding to SIM partners; AID 602429; P63165; inhibition, % at 20 µM; SUMO1 binding to a labelled peptide, TR-FRET, 1 h; 0.33% of 360,000 active; in the data active = inhibition above about 37%
Scp1 inh – blocks human Scp-1 phosphatase activity; 0.88% of 340,000 active; inhibition, % at 20 µM; AID 493091; Recombinant Scp1, phosphopeptide, malachite green phosphate absorbance; Q9GZU7;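 active = inhibition above about 50% at 20 µM, limit read from the data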;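 note: plate controls were DMSO wells with enzyme for no effect and wells lacking enzyme for full effect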
Target sequence (Q9GZU7 76-261 limits assumed): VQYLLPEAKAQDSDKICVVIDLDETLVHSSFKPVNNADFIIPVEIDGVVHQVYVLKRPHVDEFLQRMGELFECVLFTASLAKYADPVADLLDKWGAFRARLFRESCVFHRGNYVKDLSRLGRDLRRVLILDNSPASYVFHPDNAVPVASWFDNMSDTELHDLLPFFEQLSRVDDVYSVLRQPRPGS
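Test system: SCP-1 catalytic domain; Buffer or medium: Acidic Tris acetate buffer with magnesium and detergent; Also added: Phosphorylated 17-residue peptide substrate; Compound: single 20 µM dose, 1% DMSO; Schedule: enzyme reaction 45 min at room temperature, colour 5 min, stabilisation 30 min; Signal: Phosphate-binding colour reagent, absorbance read at 630 nm.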
DNMT1 block – DNMT1 (human) enzyme inhibition. DNMT1 molecular beacon, Hinp1I cleavage, fluorescence. inhibition (reported as % activation of signal), % at 10 µM. 0.83% of 360,000 active. AID 588458; in the data active = inhibition above about 50%
STEP inh – STEP (human) phosphatase inhibition; 0.25% of 360,000 active; recombinant STEP, OMFP fluorogenic substrate, fluorescence; inhibition, % at 20 µM; P54829;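 active = inhibition at 20 µM, scaled per plate between control wells, above about 37%, limit read from the data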;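 note: 0% = DMSO with enzyme and substrate and 100% = substrate only without enzyme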
Target sequence (P54829 whole entry, looked up): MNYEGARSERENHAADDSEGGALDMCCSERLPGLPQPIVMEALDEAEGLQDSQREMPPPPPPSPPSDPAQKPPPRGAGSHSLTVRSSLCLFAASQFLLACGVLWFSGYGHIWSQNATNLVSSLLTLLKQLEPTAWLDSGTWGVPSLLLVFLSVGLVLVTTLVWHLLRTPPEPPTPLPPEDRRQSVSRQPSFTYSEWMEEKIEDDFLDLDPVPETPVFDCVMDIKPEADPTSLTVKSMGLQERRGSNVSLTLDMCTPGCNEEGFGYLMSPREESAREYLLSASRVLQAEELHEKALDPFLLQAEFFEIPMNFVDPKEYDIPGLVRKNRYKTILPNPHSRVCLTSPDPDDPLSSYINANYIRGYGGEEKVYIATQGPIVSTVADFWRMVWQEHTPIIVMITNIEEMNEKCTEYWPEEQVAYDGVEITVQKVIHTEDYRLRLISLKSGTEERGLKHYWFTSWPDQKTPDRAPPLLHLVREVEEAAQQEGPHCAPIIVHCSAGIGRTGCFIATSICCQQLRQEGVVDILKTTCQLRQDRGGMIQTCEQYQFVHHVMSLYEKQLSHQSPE
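Assay system: isolated STEP enzyme. Buffer or medium: pH 6.0 Bis-Tris with DTT and Tween 20. Also added: fluorogenic phosphatase substrate OMFP at 25 µM final. Dosing: 20 µM, 1% DMSO. Timing: 20 min reaction, room temperature, in the dark. Measured by: fluorescence intensity, excitation 480 nm, emission 540 nm. Evaluation: normalized % inhibition.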
Scp-1 conf – Scp-1 (human) inhibition, single-dose confirmed; shares compounds with Scp1 inh; recombinant SCP-1 catalytic domain, phosphate release, malachite green absorbance; inhibition, % at 20 µM; 61% of 2,500 active; AID 540281;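 active = inhibition of at least 30% at 20 µM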;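 note: plate controls were DMSO with enzyme for no effect and buffer wells lacking enzyme for full effect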
MG interference – colorimetric interference in Scp-1 counter-screen. shares compounds with Scp1 inh. Colorimetric interference counterscreen, malachite green absorbance 630 nm. apparent inhibition (interference), % at 20 µM. 2,500 tested, under 10 active. AID 540313;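 active = inhibition of at least 30% at 20 µM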;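 note: compounds added after enzyme reaction finished so only phosphate colour detection is probed; plate controls were DMSO wells with completed Scp-1 reaction for no effect and substrate wells lacking enzyme for full effect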
Scp1 DSF – binds human Scp-1, shifting its melting temperature; shares compounds with Scp1 inh; Recombinant SCP1, Sypro Orange thermal shift Tm; thermal shift relative to vanadate control, % at 40 µM; 25% of 1,500 active;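 active = substances whose mean melting-temperature shift, as a percentage of the reference inhibitor's shift, reaches about 5.3%, limit read from the data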;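 note: 0% = Tm of DMSO wells and 100% = Tm with sodium orthovanadate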
DNMT1 interf DR – shows spectral interference in the DNMT1 beacon assay | IC50, µM | AID 602382 | 200 tested, under 10 active | shares compounds with DNMT1 block | molecular beacon fluorescence, spectral interference counter-screen
DNMT1 confirm – DNMT1 inhibition confirmation, single concentration; shares compounds with DNMT1 block; DNMT1 molecular beacon HinP1I cleavage, fluorescence; inhibition, % at 10 µM; 8% of 2,300 active;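 active = average inhibition of at least 30% in the single-concentration confirmation test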
Beacon interf – counter-screen for DNMT1 inhibitors: spectral interference; AID 602387; DNMT1 molecular beacon spectral interference counterscreen, fluorescence 485/520; shares compounds with DNMT1 block; 1% of 2,300 active; activation (fluorescence interference), % at 10 µM;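 active = activation of at least 30% at 10 µM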;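 note: DNMT1 catalytic domain with a HinP1I cleavage step and a FAM/dabcyl DNA beacon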
STEP inh conf – STEP (human) phosphatase inhibition, single concentration confirmation; shares compounds with STEP inh; recombinant STEP, OMFP fluorogenic substrate, fluorescence; inhibition, % at 20 µM; 32% of 520 active; AID 623866;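 note: 0% = enzyme with substrate plus DMSO and 100% = substrate without enzyme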
Starred values were filed as active, the others as inactive; / = not tested or not shown. Unless noted, the rule behind the calls is not given here.

SMILES | LMPTP block | SUMO1-SIM PPI | Scp1 inh | DNMT1 block | STEP inh | Scp-1 conf | MG interference | Scp1 DSF | STEP inh conf | others
CCOC(=O)c1sc2nc3c(SCC(=O)O)cc(C(=O)c4ccccc4O)cn3c(=O)c2c1C | 93* | 102* | 53* | 186* | 98* | 59* | -7 | 7.5* | 98* | DNMT1 interf DR=>99;DNMT1 confirm=60*;Beacon interf=-2
Clc1ccc(C2=Nn3c(nnc3-c3cccnc3)SC2)s1 | -2 | -9 | 3 | 9 | 4 | / | / | / | /
O=[N+]([O-])c1ccc(O)c(Nc2ncnc3ccccc23)c1 | 91* | -10 | 98* | 2 | 97* | 81* | -5 | 3 | 36*
Cc1cccc(NC(=O)c2cc(-c3ccco3)nc3ccccc23)n1 | 0 | 10 | 1 | 5 | 4 | / | / | / | /
COc1ccc(-c2cnnc(N/N=C/c3ccc(-c4ccc([N+](=O)[O-])cc4)o3)n2)cc1 | 57* | -9 | 108* | 2 | 50* | 49* | -5 | 4 | 5
Cc1ccc(C(=O)NNC(=O)CSc2nnc3c(n2)[nH]c2ccc(F)cc23)cc1 | 52* | 7 | 67* | 105* | 56* | 76* | -12 | -20 | -5 | DNMT1 confirm=5;Beacon interf=-1
CCc1ccc(OCC(=O)Nc2ccc(-c3nc4ccccc4o3)c(O)c2)cc1 | 39 | 2 | 100* | 77* | 66* | 73* | -21 | -1 | 19* | DNMT1 confirm=4;Beacon interf=3
CCOC(=O)C1=CCN(S(=O)(=O)c2ccccc2C)C1c1ccccc1 (stereo unspecified) | 1 | 3 | / | -7 | -2 | / | / | / | /
COc1ccc(NC(=O)NNC(=O)c2ccc(-c3ccccc3)cc2)cc1 | 29 | 15 | 88* | 48 | 40* | 46* | -14 | -15 | 21
COc1ccc(OC)c(S(=O)(=O)N2CCN(CC(O)COc3ccccc3)CC2)c1 (stereo unspecified) | -2 | 5 | -5 | 2 | 2 | / | / | / | /
CCOC(=O)CN1C(=O)S/C(=C/c2ccc(OCc3ccc(C(=O)O)cc3)cc2)C1=O | 27 | -19 | 93* | 0 | 78* | 67* | -2 | -14 | 50*
CN1CCC(N2CCN(C3CN(Cc4ccccc4)S(=O)(=O)C3)CC2)CC1 (stereo unspecified) | -4 | 7 | / | 7 | -3 | / | / | / | /
O=C(/C=C/c1ccc(Cl)cc1)NC(=S)Nc1ccc(C(=O)O)cc1 | 67* | -7 | 96* | 2 | 92* | 88* | -8 | -2 | 50*
CCCCCC(=O)N1C[C@@H](O)[C@H](n2cc(COC(=O)c3ccccc3)nn2)C[C@@H]1c1ccc(Cl)cc1 | 2 | 1 | / | 3 | 1 | / | / | / | /
O=[N+]([O-])c1ccc(C=NNC(=S)NN=Cc2ccc([N+](=O)[O-])cc2)cc1 | 75* | 92* | 88* | 88* | 96* | 55* | -14 | 12* | 8 | DNMT1 confirm=1;Beacon interf=-12
O=C(c1ccc(Cl)cc1)C1CCCN(Cc2cccn2-c2ccccn2)C1 (stereo unspecified) | -1 | 1 | -2 | 1 | -2 | / | / | / | /
CCOc1ccc(C(=O)Nc2ccc(NC(=O)c3ccccc3)c(C)c2)cc1[N+](=O)[O-] | 5 | 11 | 78* | 29 | 44* | 59* | -18 | -19 | -6
O=c1ccc2cc3c4c(c2o1)CCCN4CCC3 | 31 | 15 | -8 | 28 | -11 | / | / | / | /
O=C(c1cc2c(s1)CCCC2)N1CCN(Cc2ccc3c(c2)OCO3)CC1 | -3 | -1 | -5 | -1 | 1 | / | / | / | /
CC(=O)N1CCOc2ccc(S(=O)(=O)NCc3ccc(F)cc3)cc21 | 22 | -2 | 62* | 26 | 73* | 50* | -16 | -9 | 30*
O=C(CCc1ccccc1)NNC(=O)c1ccc(NC(=O)c2ccccc2)cc1 | 61* | 0 | 57* | 29 | 42* | 74* | -14 | -16 | 95*
COc1ccc(N2CC(NS(=O)(=O)c3ccc(F)cc3)CC2=O)cc1 (stereo unspecified) | 0 | 0 | -5 | -2 | -1 | -8 | -11 | / | /
CC1CCc2c(sc(NC(=O)c3c([N+](=O)[O-])cnn3C)c2C(N)=O)C1 (stereo unspecified) | -2 | -1 | -8 | -2 | 0 | / | / | / | /
CC1(C(=O)NS(=O)(=O)C2CC2)CCN(C(=O)c2c(F)cccc2F)C1 (stereo unspecified) | -3 | -2 | / | -1 | 2 | / | / | / | /
COc1cccc(Nc2c(Nc3cccc(OC)c3)c(=O)c2=O)c1 | 78* | 16 | 92* | 67* | 97* | 68* | -11 | 2 | 23
SMILES | LMPTP block | SUMO1-SIM PPI | Scp1 inh | DNMT1 block | STEP inh | Scp-1 conf | MG interference | Scp1 DSF | STEP inh conf | others
Cc1cc(S(=O)(=O)N2CCCCC2)ccc1OCC(=O)Nc1ccccc1 | 0 | -3 | -7 | 3 | -2 | / | / | / | /
O=C(N/N=C/c1cccc([N+](=O)[O-])c1)c1ccc(Br)cc1 | 65* | -7 | 98* | 20 | 73* | 86* | -8 | -2 | 17*
O=C(COC(=O)C1CCC(=O)N1)Nc1ccc(Cl)cc1Cl (stereo unspecified) | -1 | -2 | -7 | 0 | -2 | / | / | / | /
C/C(=N\NC(=O)c1ccccc1O)c1ccc(NC(=O)Cc2ccccc2)cc1 | 59* | 37 | 101* | 0 | 84* | 84* | -15 | 0 | 79*
Cc1ccc(S(=O)(=O)N2CCN(C(=O)c3ccccc3)CC2)cc1 | -1 | 1 | -9 | 2 | 1 | / | / | / | /
Cc1ccc(/C=N/NC(=O)c2ccc(NC(=O)c3ccc(Cl)cc3)cc2)o1 | 41 | 4 | 3 | 27 | 3 | / | / | / | /
COC(=O)[C@@H](Cc1ccccc1)NC(=O)NCCc1ccc(OC)c(OC)c1 | 0 | -4 | -4 | 1 | 0 | / | / | / | /
CCOc1ccc(OCCC(=O)N(CC)CC(=O)NCc2ccc(Cl)cc2)cc1 | 4 | -2 | 5 | 3 | -1 | / | / | / | /

Assay outcomes deposited in PubChem by Sanford-Burnham Center for Chemical Genomics.
